In ChEMBL document CHEMBL4808207, “Macrocyclic Peptides as a Novel Class of NNMT Inhibitors: A SAR Study Aimed at Inhibitory Activity in the Cell” (ACS Med Chem Lett, 2021):
Numbered stars: 1 amine (or outer) side, 2 acyl side, 3 side chain; on linkers, the order of the positions; unused ones are H or OH. Bridge positions count the residues as written; N and C are the ends. Square brackets hold non-standard residues; d marks the D form. Peptide text beside a SMILES is read from it. Bip(4'-CONH2) = NC(=O)c1ccc(-c2ccc(C[C@H](N)C(=O)O)cc2)cc1; Pro(trans-4-Ph) = O=C(O)[C@@H]1C[C@@H](c2ccccc2)CN1; Pro(cis-4-CF3) = O=C(O)[C@@H]1C[C@H](C(F)(F)F)CN1; X1 = O=C([C@@H]1C[C@@H](C(F)(F)F)CN1[*:1])[*:2]; Phe(4-CONH2) = NC(=O)c1ccc(C[C@H](N)C(=O)O)cc1; Bip = N[C@@H](Cc1ccc(-c2ccccc2)cc1)C(=O)O; Pro(4,4-F2) = O=C(O)[C@@H]1CC(F)(F)CN1; NHCH2CH2SCH2CO = O=C(CSCCN[*:1])[*:2]; Lys(Me2) = CN(C)CCCC[C@H](N)C(=O)O; NMeR = CN[C@@H](CCCNC(=N)N)C(=O)O; NMeF = CN[C@@H](Cc1ccccc1)C(=O)O; tBuAla = CC(C)(C)C[C@H](N)C(=O)O; Tic = O=C(O)[C@@H]1Cc2ccccc2CN1; hLys = NCCCCC[C@H](N)C(=O)O; NMeC = CN[C@@H](CS)C(=O)O; Pip = O=C(O)[C@@H]1CCCCN1

Each compound was assayed against T1, Nicotinamide N-methyltransferase (Mus musculus, UniProt O55239) (assay: Inhibition of mouse recombinant NNMT using nicotinamide and SAM as substrate assessed as reduction in 1-methyl-nicotinamide formation incubated for 22 to 24 hrs by RapidFire Mass spectroscopy). Conditions: not given.
T1 sequence (O55239 whole entry): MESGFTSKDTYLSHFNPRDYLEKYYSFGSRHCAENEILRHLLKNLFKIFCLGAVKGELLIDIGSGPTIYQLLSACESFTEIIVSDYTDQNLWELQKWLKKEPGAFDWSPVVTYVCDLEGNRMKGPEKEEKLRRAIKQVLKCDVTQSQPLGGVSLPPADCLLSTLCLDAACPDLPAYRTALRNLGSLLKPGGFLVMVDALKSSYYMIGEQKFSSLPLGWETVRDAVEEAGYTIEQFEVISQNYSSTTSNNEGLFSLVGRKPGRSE

| SMILES | IC50 [nM] |
| --- | --- |
| CN1C(=O)[C@H](Cc2ccc(O)cc2)NC(=O)[C@@H]2CCCN2C(=O)[C@H](Cc2ccccc2)NC(=O)CSC[C@@H](C(N)=O)NC(=O)[C@H](Cc2ccc(C(N)=O)cc2)NC(=O)[C@@H]2Cc3ccccc3CN2C(=O)[C@@H]2CCCN2C(=O)[C@@H]1CCCNC(=N)N ({CH2CO}-FPY[NMeR]P[Tic][Phe(4-CONH2)]C-NH2; thioether N-8) | 277 |
| CC(C)C[C@@H]1NC(=O)[C@@H]2C[C@H](C(F)(F)F)CN2C(=O)[C@H](Cc2ccccc2)NC(=O)CSC[C@@H](C(N)=O)NC(=O)[C@H](Cc2ccc(C(N)=O)cc2)NC(=O)[C@@H]2Cc3ccccc3CN2C(=O)[C@@H]2CCCN2C(=O)[C@H](CCCCN)NC1=O ({CH2CO}-F[Pro(cis-4-CF3)]LKP[Tic][Phe(4-CONH2)]C-NH2; thioether N-8) | 214 |
| CC(C)C[C@@H]1NC(=O)[C@@H]2C[C@@H](c3ccccc3)CN2C(=O)[C@H](Cc2ccccc2)NC(=O)CSC[C@@H](C(N)=O)NC(=O)[C@H](Cc2ccc(C(N)=O)cc2)NC(=O)[C@@H]2Cc3ccccc3CN2C(=O)[C@@H]2CCCN2C(=O)[C@H](CCCCN)NC1=O ({CH2CO}-F[Pro(trans-4-Ph)]LKP[Tic][Phe(4-CONH2)]C-NH2; thioether N-8) | 1.2 |
| CN1C(=O)CSC[C@@H](C(N)=O)NC(=O)[C@H](Cc2ccc(C(N)=O)cc2)NC(=O)[C@@H]2Cc3ccccc3CN2C(=O)[C@@H]2CCCN2C(=O)[C@H](CCCNC(=N)N)NC(=O)[C@H](Cc2ccccc2)NC(=O)[C@@H]2CCCN2C(=O)[C@@H]1Cc1ccccc1 ({CH2CO}-[NMeF]PFRP[Tic][Phe(4-CONH2)]C-NH2; thioether N-8) | 253 |
| CC(C)C[C@@H]1NC(=O)[C@@H]2CCCN2C(=O)[C@H](Cc2ccccc2)N(C)C(=O)CSC[C@@H](C(N)=O)NC(=O)[C@H](Cc2ccc(C(N)=O)cc2)NC(=O)[C@@H]2Cc3ccccc3CN2C(=O)[C@@H]2CCCN2C(=O)[C@H](CCCCCN)NC1=O ({CH2CO}-[NMeF]PL[hLys]P[Tic][Phe(4-CONH2)]C-NH2; thioether N-8) | 1.3 |
| CN1C(=O)CSC[C@@H](C(N)=O)NC(=O)[C@H](Cc2ccc(C(N)=O)cc2)NC(=O)[C@@H]2Cc3ccccc3CN2C(=O)[C@@H]2CCCN2C(=O)[C@H](CCCNC(=N)N)NC(=O)[C@H](Cc2ccc(O)cc2)NC(=O)[C@@H]2CCCN2C(=O)[C@@H]1Cc1ccccc1 ({CH2CO}-[NMeF]PYRP[Tic][Phe(4-CONH2)]C-NH2; thioether N-8) | 217 |
| CN(C)CCCC[C@@H]1NC(=O)[C@H](Cc2ccc(O)cc2)NC(=O)[C@@H]2CCCN2C(=O)[C@H](Cc2ccccc2)N(C)C(=O)CSC[C@@H](C(N)=O)NC(=O)[C@H](Cc2ccc(C(N)=O)cc2)NC(=O)[C@@H]2Cc3ccccc3CN2C(=O)[C@@H]2CCCN2C1=O ({CH2CO}-[NMeF]PY[Lys(Me2)]P[Tic][Phe(4-CONH2)]C-NH2; thioether N-8) | 1350 |

More lines, now with the values ahead:

| IC50 [nM] | SMILES |
| --- | --- |
| 8030 | CN1C(=O)[C@H](Cc2ccc(C(N)=O)cc2)NC(=O)[C@@H]2Cc3ccccc3CN2C(=O)[C@@H]2CCCN2C(=O)[C@H](CCCNC(=N)N)NC(=O)[C@H](Cc2ccc(O)cc2)NC(=O)[C@@H]2CCCN2C(=O)[C@H](Cc2ccccc2)NC(=O)CSC[C@H]1C(N)=O ({CH2CO}-FPYRP[Tic][Phe(4-CONH2)][NMeC]-NH2; thioether N-8) |
| 1340 | CC(C)C[C@@H]1NC(=O)[C@@H]2CCCN2C(=O)[C@H](Cc2ccccc2)NC(=O)CSC[C@@H](C(N)=O)NC(=O)[C@H](Cc2ccc(C(N)=O)cc2)NC(=O)[C@@H]2Cc3ccccc3CN2C(=O)[C@@H]2C[C@H](C(F)(F)F)CN2C(=O)[C@H](CCCCN)NC1=O ({CH2CO}-FPLK[Pro(cis-4-CF3)][Tic][Phe(4-CONH2)]C-NH2; thioether N-8) |
| 263 | CC(C)C[C@@H]1NC(=O)[C@@H]2CCCN2C(=O)[C@H](Cc2ccccc2)NC(=O)CSC[C@@H](C(N)=O)NC(=O)[C@H](Cc2ccc(C(N)=O)cc2)NC(=O)[C@@H]2Cc3ccccc3CN2C(=O)[C@@H]2C[C@@H](C(F)(F)F)CN2C(=O)[C@H](CCCCN)NC1=O ({CH2CO}-FPLK[X1][Tic][Phe(4-CONH2)]C-NH2; thioether N-8) |
| 188 | CN1C(=O)CSC[C@@H](C(N)=O)NC(=O)[C@H](Cc2ccc(C(N)=O)cc2)NC(=O)[C@@H]2Cc3ccccc3CN2C(=O)[C@@H]2CCCN2C(=O)[C@H](CCCCN)NC(=O)[C@H](Cc2ccc(O)cc2)NC(=O)[C@@H]2CCCN2C(=O)[C@@H]1Cc1ccccc1 ({CH2CO}-[NMeF]PYKP[Tic][Phe(4-CONH2)]C-NH2; thioether N-8) |
| 96 | CC(C)C[C@@H]1NC(=O)[C@@H]2CCCN2C(=O)[C@H](Cc2ccccc2)N(C)C(=O)CSC[C@@H](C(N)=O)NC(=O)[C@H](Cc2ccc(C(N)=O)cc2)NC(=O)[C@@H]2Cc3ccccc3CN2C(=O)[C@@H]2CCCN2C(=O)[C@H](CCCNC(=N)N)NC1=O ({CH2CO}-[NMeF]PLRP[Tic][Phe(4-CONH2)]C-NH2; thioether N-8) |
| 73 | CC(C)C[C@@H]1NC(=O)[C@@H]2CCCN2C(=O)[C@H](Cc2ccccc2)NC(=O)CSC[C@@H](C(N)=O)NC(=O)[C@H](Cc2ccc(-c3ccccc3)cc2)NC(=O)[C@@H]2Cc3ccccc3CN2C(=O)[C@@H]2CCCN2C(=O)[C@H](CCCCN)NC1=O ({CH2CO}-FPLKP[Tic][Bip]C-NH2; thioether N-8) |
| 40 | CC(C)C[C@@H]1NC(=O)[C@@H]2CCCN2C(=O)[C@H](Cc2ccccc2)NC(=O)CSC[C@@H](C(N)=O)NC(=O)[C@H](Cc2ccc(C(N)=O)cc2)NC(=O)[C@@H]2Cc3ccccc3CN2C(=O)[C@@H]2CCCN2C(=O)[C@H](CCCCN)NC1=O ({CH2CO}-FPLKP[Tic][Phe(4-CONH2)]C-NH2; thioether N-8) |
| 25 | N=C(N)NCCC[C@@H]1NC(=O)[C@H](Cc2ccc(O)cc2)NC(=O)[C@@H]2CCCN2C(=O)[C@H](Cc2ccccc2)NC(=O)CSC[C@@H](C(N)=O)NC(=O)[C@H](Cc2ccc(C(N)=O)cc2)NC(=O)[C@@H]2Cc3ccccc3CN2C(=O)[C@@H]2CCCN2C1=O ({CH2CO}-FPYRP[Tic][Phe(4-CONH2)]C-NH2; thioether N-8) |
| 23 | CN1C(=O)CSC[C@@H](C(N)=O)NC(=O)[C@H](Cc2ccc(C(N)=O)cc2)NC(=O)[C@@H]2Cc3ccccc3CN2C(=O)[C@@H]2CCCN2C(=O)[C@H](CCCCN)NC(=O)[C@H](CC(C)(C)C)NC(=O)[C@@H]2CCCN2C(=O)[C@@H]1Cc1ccccc1 ({CH2CO}-[NMeF]P[tBuAla]KP[Tic][Phe(4-CONH2)]C-NH2; thioether N-8) |
| 18 | CC(C)C[C@@H]1NC(=O)[C@@H]2CC(F)(F)CN2C(=O)[C@H](Cc2ccccc2)NC(=O)CSC[C@@H](C(N)=O)NC(=O)[C@H](Cc2ccc(C(N)=O)cc2)NC(=O)[C@@H]2Cc3ccccc3CN2C(=O)[C@@H]2CCCN2C(=O)[C@H](CCCCN)NC1=O ({CH2CO}-F[Pro(4,4-F2)]LKP[Tic][Phe(4-CONH2)]C-NH2; thioether N-8) |
| 18 | CC(C)C[C@@H]1NC(=O)[C@@H]2C[C@@H](C(F)(F)F)CN2C(=O)[C@H](Cc2ccccc2)NC(=O)CSC[C@@H](C(N)=O)NC(=O)[C@H](Cc2ccc(C(N)=O)cc2)NC(=O)[C@@H]2Cc3ccccc3CN2C(=O)[C@@H]2CCCN2C(=O)[C@H](CCCCN)NC1=O ({CH2CO}-F[X1]LKP[Tic][Phe(4-CONH2)]C-NH2; thioether N-8) |
| 13 | CC(C)C[C@@H]1NC(=O)[C@@H]2CCCN2C(=O)[C@H](Cc2ccccc2)NC(=O)CSC[C@@H](C(N)=O)NC(=O)[C@H](Cc2ccc(C(N)=O)cc2)NC(=O)[C@@H]2Cc3ccccc3CN2C(=O)[C@@H]2CC(F)(F)CN2C(=O)[C@H](CCCCN)NC1=O ({CH2CO}-FPLK[Pro(4,4-F2)][Tic][Phe(4-CONH2)]C-NH2; thioether N-8) |
| 0.62 | CN(C)CCCC[C@@H]1NC(=O)[C@H](CC(C)(C)C)NC(=O)[C@@H]2C[C@@H](c3ccccc3)CN2C(=O)[C@H](Cc2ccccc2)N(C)C(=O)CSCCNC(=O)[C@H](Cc2ccc(-c3ccc(C(N)=O)cc3)cc2)NC(=O)[C@@H]2Cc3ccccc3CN2C(=O)[C@@H]2CC(F)(F)CN2C1=O (cyclo([Lys(Me2)][Pro(4,4-F2)][Tic][Bip(4'-CONH2)][NHCH2CH2SCH2CO][NMeF][Pro(trans-4-Ph)][tBuAla])) |

Each compound was assayed on HEK293 (assay: Cytotoxicity against human HEK293 cells overexpressing human NNMT assessed as reduction in ATP level measured after 24 hrs by CellTiter-glo luminescence assay). Conditions: hek293, 24 h.
Format: cell-based
In short: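 Reported value is the peptide concentration giving a 20% decline in cellular ATP in NNMT-overexpressing HEK293 cells, with peptides tested up to 100 μM.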

| SMILES | CC20 [nM] |
| --- | --- |
| CN(C)CCCC[C@@H]1NC(=O)[C@H](CC(C)(C)C)NC(=O)[C@@H]2C[C@@H](c3ccccc3)CN2C(=O)[C@H](Cc2ccccc2)N(C)C(=O)CSCCNC(=O)[C@H](Cc2ccc(-c3ccc(C(N)=O)cc3)cc2)NC(=O)[C@@H]2Cc3ccccc3CN2C(=O)[C@@H]2CC(F)(F)CN2C1=O (cyclo([Lys(Me2)][Pro(4,4-F2)][Tic][Bip(4'-CONH2)][NHCH2CH2SCH2CO][NMeF][Pro(trans-4-Ph)][tBuAla])) | > 100000 |
| CN1C(=O)CSCCNC(=O)[C@H](Cc2ccc(-c3ccc(C(N)=O)cc3)cc2)NC(=O)[C@@H]2Cc3ccccc3CN2C(=O)[C@@H]2CC(F)(F)CN2C(=O)[C@@H]2CCCCN2C(=O)[C@H](CC(C)(C)C)NC(=O)[C@@H]2C[C@@H](c3ccccc3)CN2C(=O)[C@@H]1Cc1ccccc1 (cyclo([NMeF][Pro(trans-4-Ph)][tBuAla][Pip][Pro(4,4-F2)][Tic][Bip(4'-CONH2)][NHCH2CH2SCH2CO])) | > 100000 |
| CC(C)C[C@@H]1NC(=O)[C@@H]2CCCN2C(=O)[C@H](Cc2ccccc2)NC(=O)CSC[C@@H](C(N)=O)NC(=O)[C@H](Cc2ccc(-c3ccc(C(N)=O)cc3)cc2)NC(=O)[C@@H]2Cc3ccccc3CN2C(=O)[C@@H]2CCCN2C(=O)[C@H](CCCCN)NC1=O ({CH2CO}-FPLKP[Tic][Bip(4'-CONH2)]C-NH2; thioether N-8) | > 100000 |
| N=C(N)NCCC[C@@H]1NC(=O)[C@H](Cc2ccc(O)cc2)NC(=O)[C@@H]2CCCN2C(=O)[C@H](Cc2ccccc2)NC(=O)CSC[C@@H](C(N)=O)NC(=O)[C@H](Cc2ccc(C(N)=O)cc2)NC(=O)[C@@H]2Cc3ccccc3CN2C(=O)[C@@H]2CCCN2C1=O ({CH2CO}-FPYRP[Tic][Phe(4-CONH2)]C-NH2; thioether N-8) | > 100000 |
